High-throughput results as filed in PubChem BioAssay.
Compounds with a hit are over-represented: about 3.7% of the library has one in this group of screens.
Insulin prom inh: TRM-6 insulin promoter activity inhibition; inhibition, % at 2 µM; TRM-6 cells (human fetal islet line), insulin promoter-eGFP reporter, imaging; reporter expression induced with tamoxifen; AID 1273; actives 0.9% (n = 130,000);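 active means inhibition above the mean plus 3 SD, with well images judged a real hit on visual review, cut at about 60% in these data, passing the limit was not always enough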
HMGR II inh: inhibitors of class II HMG-CoA reductase from Enterococcus faecalis. purified E. faecalis HMGR, NADPH absorbance 340 nm kinetic. inhibition, % at 10 µM. actives 0.41% (n = 190,000). AID 1066;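 active means inhibition above a set limit, the median over all tested compounds plus 3 SD, cut at about 9.5% in these data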;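 further: enzyme runs in reverse so mevalonate oxidation gives rising NADPH absorbance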
Yeast lifespan up: extends the lifespan of yeast | AID 775 | actives 0.68% (n = 130,000) | inhibition of the nicotinamide effect, % at 10 µM | S. cerevisiae growth with nicotinamide, OD615; deaD strain in restrictive glucose medium;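 active means inhibition above a set limit, placed 3 SD over the median of all compounds, cut at about 26% in these data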
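Assay system: DeaD-strain S. cerevisiae. Medium: CSMM-D glucose medium, restrictive. Reagent: nicotinamide, 1.5 mM, co-present with compound. Compound: 10 µM single point, 0.25% DMSO. Schedule: culture preincubation 4 h, compound exposure 48 h, both 30 °C. Detection: absorbance at 615 nm.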
RAM network inh: yeast RAM network inhibition; S. cerevisiae dse1pr::URA3 reporter, 5-FOA growth OD615, 2 d; analog-sensitive cbk1-as2 kinase mutant strain; inhibition, % at 50 µM; actives 1.8% (n = 190,000); AID 868;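 active means inhibition above a set limit, 3 SD over mean compound inhibition, cut at about 8.4% in these data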;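 further: inhibition rescues growth on 5-FOA so higher OD means more RAM inhibition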
Yeast growth inh: reduces growth of yeast BB579 in restrictive medium; actives 0.51% (n = 140,000); inhibition, % at 10 µM; S. cerevisiae BB579 growth, OD615, 48 h;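 active means inhibition above a set limit, 3 SD over the mean compound inhibition, cut at about 44% in these data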
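System: Saccharomyces cerevisiae DeaD strain BB579, replicative lifespan model yeast | Buffer or medium: Restrictive glucose-based CSMM-D medium | Times: 4 h preincubation and 48 h exposure at 30 °C | Detection: OD615 turbidity measurement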
Of the large screens only hits and unclear results are named; the others gave an inactive call.

CC(C)OCCCN1CN(S(=O)(=O)c2cccc(Cl)c2)c2nc3ccccc3nc21	RAM network inh 9.1
CCOc1ccc(-c2cc(CCCC(=O)NCCc3ccccc3)no2)cc1	Insulin prom inh 75
CCOc1ccc(C2=Nc3ccc(Br)cc3C(c3ccc(N4CCOCC4)cc3)=NN2)cc1	RAM network inh 10 (no result: Insulin prom inh)
CCc1nnc(SCC(=O)Nc2ccc3c(c2)OCO3)o1	Insulin prom inh 68
CCN(c1ccccc1)S(=O)(=O)c1cc(C(=O)Nc2ccc(F)c(F)c2)ccc1F	RAM network inh 11 (no result: Insulin prom inh)
COc1cc(C(=O)NC(=S)NNC(=O)c2cnccn2)cc(OC)c1OC	Yeast growth inh 88
O=C(COc1ccc(S(=O)(=O)NC2CCCCC2)cc1)N1CCN(c2cccc(Cl)c2)CC1	none
FC(F)Sc1ccc(NC(=S)NCc2ccccc2)cc1	none (no result: Insulin prom inh, Yeast lifespan up, Yeast growth inh)
COc1ccccc1NC(=O)/C(=C/c1cccc([N+](=O)[O-])c1)c1ccccc1	RAM network inh 11
CCSC1=NCCN1C(=O)C(C)(C)Oc1ccc(Cl)cc1	none (no result: Insulin prom inh, Yeast lifespan up, Yeast growth inh)
Cc1cccc(NC(=O)CN2C(=O)N/C(=C/c3cc(C)n(C)c3C)C2=O)c1	Insulin prom inh 83 (no result: Yeast lifespan up, Yeast growth inh)
COc1ccc(C2=NOC(C(=O)Nc3cc(Br)ccc3O)C2)cc1OC (stereo not given)	Insulin prom inh 74
CC(C)CCN1CCN(CC(c2ccccc2)c2ccccc2)CC1CCO (stereo not given)	none (no result: Yeast lifespan up, Yeast growth inh)
COc1cc(/C=C/C(=O)N2CCN(c3n[nH]c(=O)[nH]c3=O)CC2)cc(OC)c1OC	none (no result: Yeast lifespan up, Yeast growth inh)
O=C(NCCc1ccccc1)c1nc2c(nnn2Cc2ccccc2Cl)c(=O)[nH]1	none
COC(=O)c1c(NC(=O)/C=C/C(=O)O)sc(Cc2ccccc2)c1C	none
Clc1ccc(OCCSc2ncccn2)cc1	Insulin prom inh 66
COc1ccc(Cc2noc(-c3ccccc3)n2)cc1OC	HMGR II inh 15 (no result: Yeast lifespan up, Yeast growth inh)
CCN(CC)S(=O)(=O)c1ccc(C(=O)C(C#N)c2ccccn2)cc1 (stereo not given)	Insulin prom inh 73
COc1ccc(C2C3=C(CCCC3=O)Nc3nc(SCc4ccc(C(=O)O)cc4)nn32)cc1OC (stereo not given)	RAM network inh 8.8 (no result: Insulin prom inh)
COC(=O)Cn1c2ccccc2c2nc(C)sc21	Yeast growth inh 49
Cc1nn(C)c(C)c1NC(=O)CCl	none (no result: Insulin prom inh, Yeast lifespan up, Yeast growth inh)
Cc1ccc(NC(=O)COC(=O)[C@H](C)NC(N)=O)c(C)c1	none (no result: Insulin prom inh, Yeast lifespan up, Yeast growth inh)
COc1ccc(-c2nc3c(c(SCC(=O)N4CCOCC4)n2)COC(C)(C)C3)cc1	Insulin prom inh 61
CCSCc1nc2ccccn2c1Br	Insulin prom inh 76 (no result: Yeast lifespan up, Yeast growth inh)
CC(C)CNC(=O)CC(c1ccccc1)c1ccccc1	none (no result: Yeast lifespan up, Yeast growth inh)
O=c1c2nnn(-c3ccc(Br)cc3)c2ncn1Cc1ccccn1	none (no result: Insulin prom inh, Yeast lifespan up, Yeast growth inh)
Cc1cc(S(=O)(=O)N(Cc2ccccc2)Cc2ccc(N(C)C)cc2)ccc1-n1cnnn1	none
O=C(Nc1nc(-c2ccc(Cl)cc2)cs1)NC1CCCCC1	none
Cc1c(NS(=O)(=O)c2ccc(Br)s2)c(=O)n(-c2ccccc2)n1C	HMGR II inh 10
O=C(NCc1ccco1)c1cc2ccccc2c(=O)o1	Insulin prom inh 79
NNC(=O)c1ccc(COc2cccc3ccccc23)cc1	Yeast growth inh 89.8 (no result: Insulin prom inh)
CN(C)S(=O)(=O)c1cc(NC(=O)CN2CCN(c3ccccc3O)CC2)ccc1Cl	none (no result: Yeast lifespan up, Yeast growth inh)
COc1ccc(C2=NOC(C(=O)N(C)Cc3ccccc3)C2)cc1 (stereo not given)	none (no result: Insulin prom inh, Yeast lifespan up, Yeast growth inh)
Cc1ccn2c(/C=N/OCc3cccc(F)c3)c(-c3ccc(Cl)cc3)nc2c1	none
Cc1cc(C)c(S(=O)(=O)N2CCC(C(=O)NCc3ccc(Cl)cc3Cl)CC2)c(C)c1	none
COc1ccc(O)c(C(=O)c2cc(C#N)c(=O)n(CC3CCCO3)c2)c1 (stereo not given)	Yeast lifespan up 113.4
S=C(Nc1ccc(N2CCOCC2)cc1)Nc1ccc2nc(-c3ccco3)c(-c3ccco3)nc2c1	Yeast lifespan up 37
CN(C)S(=O)(=O)c1cccc(NC(=O)CSc2nc3c(cc2C#N)C(=O)CC(C)(C)C3)c1	none (no result: Insulin prom inh)
Cc1ccc(-n2c(O)c(C=Nc3ccccc3-c3n[nH]c(=S)[nH]c3=O)c3ccccc3c2=O)c(C)c1	RAM network inh 11 (no result: Yeast lifespan up, Yeast growth inh)
COC(=O)c1ccc(CSc2cc(C)c3cccc(C)c3n2)o1	RAM network inh 8.5 (no result: Insulin prom inh, Yeast lifespan up, Yeast growth inh)
CC1=CS(=O)(=O)CC1Sc1nc2ccccc2[nH]1 (stereo not given)	Yeast lifespan up 68 (no result: Insulin prom inh)
O=C1C=CC(O)(c2cc(=O)c3c(O)cc(O)cc3o2)C=C1	none
COc1ccc(Cl)cc1NC(=O)CN(C)CC(=O)Nc1ccc(C)cc1Br	none (no result: Yeast lifespan up, Yeast growth inh)
CCOc1ccc2nc(C)cc(Nc3cccc([N+](=O)[O-])c3)c2c1	none
COc1cccc(NC(=O)c2ccc3c(c2)N(CC(=O)N2CCCCC2)C(=O)C(C)(C)O3)c1	RAM network inh 8.8 (no result: Insulin prom inh)
CC(=O)c1ccc(N2CCN(C(=O)CCCn3c(=O)[nH]c4ccccc4c3=O)CC2)cc1	none (no result: Yeast lifespan up, Yeast growth inh)
COc1ccc(NS(=O)(=O)c2ccc(N3CCOCC3)c(NC(=O)c3ccc(OC)cc3)c2)cc1	RAM network inh 8.6
Cc1ccc(-c2cc(-c3ccccc3)nc(Cl)n2)cc1	RAM network inh 9.4 (no result: Insulin prom inh)
C/C(=N\NC(=O)c1nn(C)c(C)c1Br)c1ccc(NC(=O)c2ccoc2C)cc1	none
Cc1ccc(Cn2c(=N)c(C(=O)NCc3ccco3)cc3c(=O)n4ccccc4nc32)cc1	none
CC1CC(C)CN(C(=O)c2cccc(S(=O)(=O)Nc3cc(C(F)(F)F)ccc3Cl)c2)C1 (stereo not given)	Yeast lifespan up 32
COc1ccccc1/C=C(/C(=O)OCC(N)=O)c1ccccc1	none
COc1ccccc1C1CCCN1Cc1nc(-c2cc3c(cc2Cl)OCO3)oc1C (stereo not given)	none (no result: Insulin prom inh, Yeast lifespan up, Yeast growth inh)
Cc1ccc(-c2nn(-c3ccccc3)cc2C(=O)Nc2ccc(C(=O)O)cc2)cc1	RAM network inh 9.6 (no result: Yeast lifespan up, Yeast growth inh)
CCCC1(C(=O)OCC)NC(c2ccco2)C2C(=O)N(C)C(=O)C21 (stereo not given)	none (no result: Yeast lifespan up, Yeast growth inh)
CCOc1ccc(N(C)S(=O)(=O)c2ccc3[nH]cc(C(=O)NCC4CCCO4)c(=O)c3c2)cc1 (stereo not given)	RAM network inh 10.6
CC(C)Cc1nc(N2CCN(C(=O)c3ccccc3)CC2)c(C#N)c2c1CCC2	none
O=C(Nc1cccc(O)c1)c1cc2nc(-c3ccccc3)cc(-c3ccccc3)n2n1	RAM network inh 9.7
CCOP(=O)(C1=C(O)C(=O)C(C(C)(C)C)=CC1=O)c1ccccc1 (stereo not given)	Insulin prom inh 67 (no result: Yeast lifespan up, Yeast growth inh)
Cc1cc(C)c(S(=O)(=O)c2ccccc2)c(OC(=O)c2cc(F)c(F)cc2Cl)n1	Yeast lifespan up 43.4
COc1cc(/C=N/NC(=S)Nc2cccc(S(=O)(=O)N(C)C)c2)ccc1O	none
CN1CCN(c2ccc(Cl)cc2NC(=O)c2ccc(S(=O)(=O)N(C)C)cc2)CC1	none (no result: Insulin prom inh)
CCO[C@H]1OC(C(=O)N2CCOCC2)=C[C@@H](c2ccc(Br)cc2)[C@@H]1CCCO	none (no result: Insulin prom inh, Yeast lifespan up, Yeast growth inh)
CCSc1nnc(NS(=O)(=O)c2ccc(OC)cc2)s1	none (no result: Insulin prom inh, Yeast lifespan up, Yeast growth inh)
O=[N+]([O-])/C(=C\Nc1ccccc1Cl)S(=O)(=O)c1ccccc1	HMGR II inh 17.6
